# Measurements published in ChEMBL document CHEMBL1157331, “Xenicane-type diterpenes with cytotoxicity from Xenia florida” (J Nat Prod, 2006).
# Assays:
# [1] = Cytotoxicity against human Hepa cells after 72 hrs; format: functional; conditions: read-out: ED50 (the source's name)
# Method in brief: (§1)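 Methylene blue binding to fixed cell monolayers. 2880 cells/well seeded, 3 h later sample added; samples prepared at […], incubated 37 °C for 3 days. Absorbance read at 650 nm. ED50 is the concentration giving 50% reduction of absorbance versus untreated cells. Mitomycin as positive control.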
# WiDr = assay: Cytotoxicity against human WiDr cells after 72 hrs; format: functional, cell-based; conditions: for EC50: read-out: ED50 (the source's name); method in brief: as §1
# KB = assay: Cytotoxicity against human KB cells after 72 hrs; format: functional; conditions: read-out: ED50 (the source's name); method in brief: as §1
Structure (SMILES),EC50 [1] [µg/mL],IC50 (WiDr) [µM],EC50 (WiDr) [µg/mL],EC50 (KB) [µg/mL]
C=C1[C@@H]2[C@H](OC(C)=O)OC=C([C@H](OC(C)=O)[C@@H](C=C(C)C)OC(C)=O)[C@H]2CC/C(C)=C/[C@@H](OC(=O)c2ccccc2)[C@H]1O [FLORXENILIDE A],> 20,4.5,2.73,> 20
CO[C@@]12CC[C@H](OC(C)=O)[C@@](C)(CC[C@@H]3/C(=C\C=C\C(C)(C)O)COC(=O)[C@H]31)C2 [FLORXENILIDE C MONOACETATE],> 20,,> 20,> 20
CO[C@@]12[C@H](COC(N)=O)C3=C(C(=O)C(C)=C(N)C3=O)N1C[C@@H]1N[C@@H]12 [MITOMYCIN],0.04,,0.35,0.56
C=C1[C@@H]2[C@H](OC(C)=O)OC=C([C@H](OC(C)=O)[C@@H](C=C(C)C)OC(C)=O)[C@H]2CC[C@]2(C)O[C@H]2[C@@H](OC(=O)c2ccccc2)[C@H]1O [FLORXENILIDE B],8.03,3.7,1.88,11.4
CO[C@@]12CC[C@H](O)[C@@](C)(CC[C@@H]3/C(=C\C=C\C(C)(C)O)COC(=O)[C@H]31)C2 [FLORXENILIDE C],> 20,,> 20,> 20
C=C1[C@@H]2[C@H](OC(C)=O)OC=C([C@H](OC(C)=O)[C@@H](C=C(C)C)OC(C)=O)[C@H]2CC/C(C)=C/[C@@H](OC(=O)c2ccccc2)[C@H]1OC(=O)c1ccccc1,> 20,,> 20,> 20
C=C1C(=O)[C@H](OC(=O)c2ccccc2)/C=C(\C)CC[C@@H]2C([C@H](OC(C)=O)[C@@H](C=C(C)C)OC(C)=O)=CO[C@@H](OC(C)=O)[C@@H]12,> 20,,> 20,> 20
